Kir21 inh: inhibitors of mouse Kir2.1 inward-rectifier potassium channel; P35561; HEK293-Kir2.1, FluxOR thallium flux fluorescence; stronger effect = lower value; B-score at 10 µM; 0.85% of 310,000 active; AID 1672;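 active = fluorescence ratio B-score at or below minus 3 SD of library scores, with starting-brightness B-score within 2 SD, cut at about -4.2 in these data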;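 also: channel flux triggered by added potassium and thallium sulfate stimulus; B-score of peak minus minimum fluorescence over baseline after thallium stimulus; more negative B-score means stronger Kir2.1 block with less thallium influx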
Target sequence (P35561 whole entry, looked up): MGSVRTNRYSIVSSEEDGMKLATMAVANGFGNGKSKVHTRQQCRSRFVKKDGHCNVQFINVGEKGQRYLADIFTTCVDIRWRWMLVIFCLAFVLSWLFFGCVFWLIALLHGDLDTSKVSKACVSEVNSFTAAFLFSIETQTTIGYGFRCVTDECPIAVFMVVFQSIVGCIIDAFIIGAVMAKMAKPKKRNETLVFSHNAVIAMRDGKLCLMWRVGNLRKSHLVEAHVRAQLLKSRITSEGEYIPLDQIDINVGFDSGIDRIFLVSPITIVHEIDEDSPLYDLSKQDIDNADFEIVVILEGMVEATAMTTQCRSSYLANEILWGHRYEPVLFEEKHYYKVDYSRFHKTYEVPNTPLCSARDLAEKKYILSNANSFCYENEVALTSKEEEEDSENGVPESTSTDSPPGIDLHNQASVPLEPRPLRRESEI
KCNQ1 act: potentiators or activators of human KCNQ1 potassium channel | P51787 | CHO-K1 KCNQ1, thallium flux FluxOR fluorescence; stronger effect = higher value | B-score at 10 µM | 0.35% of 310,000 active | AID 2648;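 active = fluorescence ratio B-score, a plate-corrected score, at least three library SD, with initial intensity B-score within 5 SD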
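Schedule – 37 °C overnight plating, 90-min dark dye load, 20-min compound pretreatment · System – stable KCNQ1 CHO-K1 line · Probe or stimulus – thallium- and potassium-containing depolarizing buffer · Measured by – kinetic FluxOR fluorescence, 10 s baseline plus 110 s post-stimulus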
hERG rescue: shields human hERG channel from block by proarrhythmic agents; CHO-hERG, FluxOR thallium flux, dofetilide IC70 present; activation (rescue from dofetilide block), less the hit threshold, % at 10 µM; 0.51% of 310,000 active; Q12809;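 active = activation above the mean of controls blocked by dofetilide plus 5 SD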;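 also: thallium influx through hERG after potassium depolarization seen as dye fluorescence rise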
KCNQ1 block: blocks the human KCNQ1 potassium channel. P51787. CHO-K1 KCNQ1, FluxOR thallium flux fluorescence; stronger effect = higher value. B-score at 10 µM. 1.3% of 310,000 active. AID 2642;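 active = compounds whose thallium flux B-score, printed positive for inhibition, exceeds three library SD while starting fluorescence stays within three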;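 also: channel opened by potassium depolarization with thallium stimulus after 20 min compound exposure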
KCNK9 block: human KCNK9 channel inhibition; B-score at 10 µM; HEK293 KCNK9, FluxOR thallium flux fluorescence; stronger effect = lower value; 1.2% of 310,000 active; AID 488922;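 active = ratio B-score over 3 SD below the library mean, with starting fluorescence within 5 SD of its mean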;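 also: negative B-score means less thallium flux so channel inhibition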
KCNK3 inh: human KCNK3 channel inhibition, primary screen. 0.84% of 340,000 active. CHO-KCNK3 thallium flux, FluxOR fluorescence; stronger effect = lower value. B-score at 10 µM. AID 602410;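 active = B-score under library mean minus 4 SD, starting fluorescence ratio at most library mean plus 5 SD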;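 also: more negative B-score means stronger inhibition of thallium flux through KCNK3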
KCNK9 inh conf: confirmation of human KCNK9 potassium channel inhibitors | 43% of 4,900 active | HEK293 KCNK9 cells, FluxOR thallium flux fluorescence | shares compounds with KCNK9 block | inhibition, % at 10 µM;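 active = thallium signal inhibited by more than 5 SD of the compound-free buffer control wells, on both duplicate plates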;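 also: 0% = assay buffer control wells without compound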
Kir2-1 spec: selectivity of KCNK9 modulators against mouse Kir2.1; shares compounds with KCNK9 block; Kir2.1 cells, FluxOR thallium flux fluorescence; inhibition, % at 10 µM; 4% of 4,900 active;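 active = thallium signal drop more than 5 SD beyond the mean of the no-compound control wells, seen in both duplicate plates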;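 also: signal is fluorescence rise after thallium addition divided by baseline fluorescence; plate controls were assay buffer only for no effect and full block by chlorpromazine control for full effect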
KCNK9 uninduced: second check of KCNK9 modulator effects in non-induced HEK293 cells; shares compounds with KCNK9 block; FluxOR thallium flux; inhibition, % at 10 µM; 40% of 4,900 active; AID 492997;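 active = thallium signal drop beyond 5 SD of the untreated control mean, on both duplicate plates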;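 also: plate controls were buffer only IC0 wells for no effect and SID17386958 at its maximal inhibitory level for full effect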
KCNK3 confirm: confirmation of human KCNK3 two-pore domain potassium channel inhibitors | CHO-KCNK3 thallium flux, FluxOR fluorescence; 0% buffer, 100% carvedilol maximal block | 99% of 2,400 active | shares compounds with KCNK3 inh | AID 651638 | ratio percent of control, % at 10 µM;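 active = ratio percent of control, averaged over triplicates, above buffer control mean plus 5 SD, cut at about 64% in these data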;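 also: ratio is the fluorescence rise from min to max over baseline after thallium stimulus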
KCNK3 noninduced: counter-screen for KCNK3 inhibitors: effect in non-induced cells. shares compounds with KCNK3 inh. non-induced KCNK3 parental cells, FluxOR thallium flux; stronger effect = lower value. thallium flux ratio (lower = more inhibition) at 10 µM. 40% of 2,400 active. AID 651747;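 active = thallium flux ratio, averaged over three wells, more than 5 SD below the buffer control mean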;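 also: host cells are CHO cells without KCNK3 induction; ratio is peak minus trough fluorescence over baseline then normalized to buffer controls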
Numbers without * were called inactive; i = inactive; · = not tested or not shown. Shown are actives, neighbours in structure and some others; about 3.7% of the full set was active somewhere.

SMILES	Kir21 inh	KCNQ1 act	hERG rescue	KCNQ1 block	KCNK9 block	KCNK3 inh	KCNK9 inh conf	Kir2-1 spec	KCNK9 uninduced	KCNK3 confirm	KCNK3 noninduced
O=C(NNC(=O)c1cc(-c2ccncc2)nc2ccccc12)c1ccccc1O	1.6	i	-11	i	i	i	·	·	·	·	·
CCOc1ccccc1NC(=O)c1ccc2ccccc2c1	0.52	i	-8	i	-11*	-9.7*	64%*	i	32%*	113*	i
CC(C)=CCc1cc([C@@H]2CC(=O)c3ccc(O)c(CC=C(C)C)c3O2)ccc1O	0.63	i	-9	i	-11*	-16*	61%*	i	30%*	141*	0.12*
CCCCC(CC)C(=O)Oc1ccc(O)c(C(C)(C)C)c1 (stereo unspecified)	1.4	i	-11	i	-16*	-12*	74%*	i	31%*	79*	i
COc1ccc(C(=O)C2CCCN(C(=O)CCc3ccccn3)C2)c(C)c1 (stereo unspecified)	-1.4	i	-8	i	i	i	i	i	i	·	·
CC(C)=CCC/C(C)=C/COc1ccc2ccc(=O)oc2c1	-1.7	i	-7	i	-19*	-9.2*	68%*	i	46%*	93*	i
CC(C)N(C(=S)Nc1cccc(C(F)(F)F)c1)C(C)c1ccccn1 (stereo unspecified)	1.4	i	-11	12*	-17*	-11*	77%*	i	44%*	133*	0.12*
Cc1ccc(Cn2ccc(NC(=O)c3noc4c3CCc3ccccc3-4)n2)cc1	0.27	i	-6	i	i	i	·	·	·	·	·
COc1ccc2c(COC(=O)c3cccc(S(=O)(=O)NCC(C)C)c3)cc(=O)oc2c1	1.3	i	-22	i	-9.3*	-11*	i	i	i	138*	0.14*
O=C(COC(=O)C1=Cc2ccccc2OC1)NCc1ccc(F)cc1	·	·	·	·	·	i	·	·	·	·	·
Cc1c2c(nc3ccccc13)CC(C)(C)CC2=O	-0.93	i	-12	i	i	i	·	·	·	·	·
N#CC(C#N)=c1ccc2c(c1)N1C3=C(CCCC3)CC3CCCCC31N=2 (stereo unspecified)	1.1	i	-28	14*	-16*	-9.8*	67%*	i	45%*	130*	0.11*
CC1=NN(c2ccccc2)C(=O)/C1=C\c1c(C)[nH]n(-c2ccccc2)c1=O	1.6	i	-10	i	i	i	·	·	·	·	·
O=C(Nc1ccccc1N1CCCC1)C1CCN(S(=O)(=O)c2cccc(C(F)(F)F)c2)CC1	-0.07	i	-13	i	i	i	·	·	·	·	·
Cc1cc(C)cc(-n2c(C)cc(/C=N/NC(=O)CSc3ncccn3)c2C)c1	-2.6	i	-12	i	-14*	-11*	60%*	i	32%*	94*	i
CCN(CC)S(=O)(=O)c1cccc(C(=O)NC(Cc2c[nH]c3ccccc23)c2nnc3n2CCC3)c1 (stereo unspecified)	0.34	i	-3	i	i	i	·	·	·	·	·
Cc1ccc(CCC(=O)Nc2ccc(N(C)C)cc2)o1	-0.94	i	2	i	i	i	·	·	·	·	·
COc1ccc(COc2ccc3ccc(=O)oc3c2)cc1	-0.08	i	-6	i	-12*	-10*	46%*	i	32%*	115*	i
Cc1cc(SCC(=O)c2ccc3c(c2)OCO3)nc2ccccc12	-3.3	i	-13	i	i	i	·	·	·	·	·
COc1cc([N+](=O)[O-])ccc1NC(=O)Cn1ccsc1=N	0.46	i	-22	i	i	i	·	·	·	·	·
CCOC(=O)CN(C(=O)COc1nc(-c2ccccc2)cc(C)c1C#N)c1ccc(C)cc1	-0.94	i	-10	i	i	i	i	i	i	·	·
Cc1c(C(N)=O)c(-c2ccccc2)nn1-c1ccccc1	2.1	i	-7	i	i	i	·	·	·	·	·
CC(C)(C)c1ccc(CSc2nnc(-c3ccccn3)n2Cc2ccco2)cc1	-1.1	i	-16	i	-11*	i	66%*	42%*	40%*	126*	0.14*
C=C(C)Cn1c(CCNC(=O)C(C)C)nc2ccccc21	0	i	-13	i	i	i	i	i	i	·	·
S=C(c1ccccc1)N1CCN(c2ccccc2)CC1	·	·	·	·	·	i	·	·	·	·	·
SMILES	Kir21 inh	KCNQ1 act	hERG rescue	KCNQ1 block	KCNK9 block	KCNK3 inh	KCNK9 inh conf	Kir2-1 spec	KCNK9 uninduced	KCNK3 confirm	KCNK3 noninduced
O=C(Oc1cccc(-n2cnnn2)c1)c1ccco1	-0.02	i	0	i	i	i	·	·	·	·	·
COc1cccc(NC(=O)C(NCCc2ccc(S(N)(=O)=O)cc2)c2ccccc2)c1 (stereo unspecified)	-1.2	i	-12	i	-9*	-8.7*	38%*	i	31%*	106*	i
O=C(CC(CC(=O)c1ccccc1)c1ccccc1)c1ccccc1	0.83	i	-10	i	-12*	-11*	36%*	i	34%*	110*	i
CCOCCCNC(=S)NCCCNc1nc2ccc(C)cc2cc1C#N	0.14	i	-14	i	i	·	·	·	·	·	·
COc1ccc(C(=O)C2CCCN(C(=O)CCc3scnc3C)C2)c(C)c1 (stereo unspecified)	-1.7	i	-10	i	i	i	i	i	i	·	·
O=C(/C=C/c1cccc(C(F)(F)F)c1)Nc1cccc(C(F)(F)F)c1	0.16	i	-5	9*	i	-11*	i	i	i	107*	0.15*

Assay outcomes as filed in PubChem BioAssay.
